# Test results published in ChEMBL document CHEMBL1153000, “Berbamine derivatives: a novel class of compounds for anti-leukemia activity” (Eur J Med Chem, 2009).
# Calls of active or inactive are those of the source. No cut-off for these calls is given here.
# Assays:
# K562 [1] = assay: Cytotoxicity against human imatinib-resistant K562 leukemia cells expressing p210Bcr/Abl and MDR1 at 48 hrs by MTT assay; type: functional, cell-based; conditions: K562, 48 h
# Outline: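 Cells were cultured with 100 µg/ml streptomycin at 37 °C in a humidified 95% air/5% CO2 incubator. Viability was read by MTT after 48 h exposure and counts were taken by hemocytometer. IC50 is the mean of three independent determinations.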
# K562 [2] = assay: Inhibition of NF-kappaB translocation from cytoplasm to nucleus in human imatinib-resistant K562 leukemia cells expressing p210Bcr/Ab assessed as disappearance of NF-kappaB p65/relA subunit nuclear level at 0.5 ug/ml after 24 hrs by Western blot analysis; type: functional, cell-based
# Outline: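 Leukemia cells were exposed for 24 h (berbamine 8 µg/ml; derivatives 0.5 µg/ml). Nuclear levels of NF-κB p65/relA were analysed by immunoblot with lamin as the nuclear loading control, and total p65 was also assessed.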
# K562 [3] = assay: Inhibition of NF-kappaB translocation from cytoplasm to nucleus in human imatinib-resistant K562 leukemia cells expressing p210Bcr/Ab assessed as disappearance of NF-kappaB p65/relA subunit nuclear level at 0.5 ug/ml after 24 hrs by Western blot analysis
# K562 [4] = assay: Cell cycle arrest in human imatinib-resistant K562 leukemia cells expressing p210Bcr/Ab assessed as accumulation at G0/G1 phase at 1 ug/ml after 48 hrs by flow cytometry; type: functional
# Outline: (§1)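 K562-R cells (MDR1-expressing) were treated with 1.0 or 2.0 µg/ml for 48 h, then harvested, PBS-washed, fixed in ice-cold 70% ethanol at 4 °C overnight, and stained with 50 µg/ml propidium iodide. Flow cytometry gave the percentage of cells in G0/G1, S and G2/M, with the sub-G1 fraction scored as apoptotic.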
# K562 [5] = assay: Cell cycle arrest in human imatinib-resistant K562 leukemia cells expressing p210Bcr/Ab assessed as accumulation at S phase at 1 ug/ml after 48 hrs by flow cytometry; type: functional; outline: as §1
# K562 [6] = assay: Cell cycle arrest in human imatinib-resistant K562 leukemia cells expressing p210Bcr/Ab assessed as accumulation at G2/M phase at 1 ug/ml after 48 hrs by flow cytometry; type: functional; outline: as §1
# K562 [7] = assay: Cell cycle arrest in human imatinib-resistant K562 leukemia cells expressing p210Bcr/Ab assessed as accumulation at G0/G1 phase at 2 ug/ml after 48 hrs by flow cytometry; type: functional; outline: as §1
# K562 [8] = assay: Cell cycle arrest in human imatinib-resistant K562 leukemia cells expressing p210Bcr/Ab assessed as accumulation at S phase at 2 ug/ml after 48 hrs by flow cytometry; type: functional; outline: as §1
# K562 [9] = assay: Cell cycle arrest in human imatinib-resistant K562 cells assessed as accumulation at G2/M phase at 2 ug/ml after 48 hrs by flow cytometry; type: functional; outline: as §1
# K562 [10] = assay: Induction of apoptosis in human imatinib-resistant K562 cells expressing p210Bcr/Abl at 1 ug/ml after 48 hrs by flow cytometry; type: functional; outline: as §1
# K562 [11] = assay: Induction of apoptosis in human imatinib-resistant K562 leukemia cells expressing p210Bcr/Abl at 2 ug/ml after 48 hrs by flow cytometry; type: functional; outline: as §1
Structure (SMILES),IC50 (K562 [1]),further results
COc1cc2c3cc1Oc1c(OC)c(OC)cc4c1[C@@H](Cc1ccc(OC(C)=O)c(c1)Oc1ccc(cc1)C[C@@H]3N(C)CC2)N(C)CC4,6600 nM,
COc1cc2c3cc1Oc1c(OC)c(OC)cc4c1[C@@H](Cc1ccc(OC(=O)c5ccccc5Cl)c(c1)Oc1ccc(cc1)C[C@@H]3N(C)CC2)N(C)CC4,600 nM,
COc1cc2c3cc1Oc1c(OC)c(OC)cc4c1[C@@H](Cc1ccc(OC(=O)c5cccc(F)c5)c(c1)Oc1ccc(cc1)C[C@@H]3N(C)CC2)N(C)CC4,1970 nM,
COc1cc2c3cc1Oc1c(OC)c(OC)cc4c1[C@@H](Cc1ccc(OC(=O)c5cc([N+](=O)[O-])cc([N+](=O)[O-])c5)c(c1)Oc1ccc(cc1)C[C@@H]3N(C)CC2)N(C)CC4,3750 nM,
COc1cc2c3cc1Oc1c(OC)c(OC)cc4c1[C@@H](Cc1ccc(OC(=O)c5cc(OC)c(OC)c(OC)c5)c(c1)Oc1ccc(cc1)C[C@@H]3N(C)CC2)N(C)CC4,690 nM,inhibition (K562 [2]): Active; inhibition (K562 [3]): Active
CCOc1ccc2cc1Oc1ccc(cc1)C[C@H]1c3cc(c(OC)cc3CCN1C)Oc1c(OC)c(OC)cc3c1[C@@H](C2)N(C)CC3,3140 nM,
COc1cc2c3cc1Oc1c(OC)c(OC)cc4c1[C@@H](Cc1ccc(OS(C)(=O)=O)c(c1)Oc1ccc(cc1)C[C@@H]3N(C)CC2)N(C)CC4,4740 nM,
COc1cc2c3cc1Oc1c(OC)c(OC)cc4c1[C@@H](Cc1ccc(OC(=O)c5cc6ccccc6[nH]5)c(c1)Oc1ccc(cc1)C[C@@H]3N(C)CC2)N(C)CC4,460 nM,
COc1cc2c3cc1Oc1c(OC)c(OC)cc4c1[C@@H](Cc1ccc(OC(=O)CCl)c(c1)Oc1ccc(cc1)C[C@@H]3N(C)CC2)N(C)CC4,2700 nM,
COc1cc2c3cc1Oc1c(OC)c(OC)cc4c1[C@@H](Cc1ccc(OCc5ccc(Br)cc5)c(c1)Oc1ccc(cc1)C[C@@H]3N(C)CC2)N(C)CC4,710 nM,
COc1cc2c3cc1Oc1c(OC)c(OC)cc4c1[C@@H](Cc1ccc(OCc5cc(OC)c(OC)c(OC)c5)c(c1)Oc1ccc(cc1)C[C@@H]3N(C)CC2)N(C)CC4,1530 nM,
COc1ccc(C(=O)Oc2ccc3cc2Oc2ccc(cc2)C[C@H]2c4cc(c(OC)cc4CCN2C)Oc2c(OC)c(OC)cc4c2[C@@H](C3)N(C)CC4)cc1,550 nM,inhibition (K562 [2]): Active; inhibition (K562 [3]): Active
COc1cc2c3cc1Oc1c(OC)c(OC)cc4c1[C@@H](Cc1ccc(OC(=O)c5ccco5)c(c1)Oc1ccc(cc1)C[C@@H]3N(C)CC2)N(C)CC4,2780 nM,
COc1cc2c3cc1Oc1c(OC)c(OC)cc4c1[C@@H](Cc1ccc(OCc5ccccc5)c(c1)Oc1ccc(cc1)C[C@@H]3N(C)CC2)N(C)CC4,800 nM,
COc1cc2c3cc1Oc1c(OC)c(OC)cc4c1[C@@H](Cc1ccc(OS(=O)(=O)c5ccccc5)c(c1)Oc1ccc(cc1)C[C@@H]3N(C)CC2)N(C)CC4,1990 nM,
C=C(C)C(=O)Oc1ccc2cc1Oc1ccc(cc1)C[C@H]1c3cc(c(OC)cc3CCN1C)Oc1c(OC)c(OC)cc3c1[C@@H](C2)N(C)CC3,3810 nM,

Structure (SMILES),IC50 (K562 [1]),further results
COc1cc2c3cc1Oc1c(OC)c(OC)cc4c1[C@@H](Cc1ccc(OC(=O)c5cccc(CCl)c5)c(c1)Oc1ccc(cc1)C[C@@H]3N(C)CC2)N(C)CC4,500 nM,
COc1cc2c3cc1Oc1c(OC)c(OC)cc4c1[C@@H](Cc1ccc(OC(=O)c5ccccc5Br)c(c1)Oc1ccc(cc1)C[C@@H]3N(C)CC2)N(C)CC4,780 nM,
COc1cc2c3cc1Oc1c(OC)c(OC)cc4c1[C@@H](Cc1ccc(OC(=O)C(C)(C)C)c(c1)Oc1ccc(cc1)C[C@@H]3N(C)CC2)N(C)CC4,1010 nM,
COc1cc2c3cc1Oc1c(OC)c(OC)cc4c1[C@@H](Cc1ccc(OC(=O)c5ccccc5)c(c1)Oc1ccc(cc1)C[C@@H]3N(C)CC2)N(C)CC4,2160 nM,
COc1cc2c3cc1Oc1c(OC)c(OC)cc4c1[C@@H](Cc1ccc(OC(=O)c5ccc(Br)cc5)c(c1)Oc1ccc(cc1)C[C@@H]3N(C)CC2)N(C)CC4,400 nM,
COc1cc2c3cc1Oc1c(OC)c(OC)cc4c1[C@@H](Cc1ccc(OCc5ccc(Cl)nc5)c(c1)Oc1ccc(cc1)C[C@@H]3N(C)CC2)N(C)CC4,400 nM,
CCOCCCCOc1ccc2cc1Oc1ccc(cc1)C[C@H]1c3cc(c(OC)cc3CCN1C)Oc1c(OC)c(OC)cc3c1[C@@H](C2)N(C)CC3,4080 nM,
COc1cc2c3cc1Oc1c(OC)c(OC)cc4c1[C@@H](Cc1ccc(OC(=O)Cc5cc(F)c(F)cc5F)c(c1)Oc1ccc(cc1)C[C@@H]3N(C)CC2)N(C)CC4,3020 nM,
COc1cc2c3cc1Oc1c(OC)c(OC)cc4c1[C@@H](Cc1ccc(OC(=O)Cc5ccccc5)c(c1)Oc1ccc(cc1)C[C@@H]3N(C)CC2)N(C)CC4,2230 nM,
COc1cc2c3cc1Oc1c(OC)c(OC)cc4c1[C@@H](Cc1ccc(OC(=O)c5ccc(Cl)cc5)c(c1)Oc1ccc(cc1)C[C@@H]3N(C)CC2)N(C)CC4,980 nM,inhibition (K562 [2]): Active; inhibition (K562 [3]): Active
COc1cc2c3cc1Oc1c(OC)c(OC)cc4c1[C@@H](Cc1ccc(O)c(c1)Oc1ccc(cc1)C[C@@H]3N(C)CC2)N(C)CC4 [BERBAMINE],8930 nM,inhibition (K562 [2]): Active; inhibition (K562 [3]): Active
COc1cc2c3cc1Oc1c(OC)c(OC)cc4c1[C@@H](Cc1ccc(OCCCBr)c(c1)Oc1ccc(cc1)C[C@@H]3N(C)CC2)N(C)CC4,1660 nM,
COc1cc2c3cc1Oc1c(OC)c(OC)cc4c1[C@@H](Cc1ccc(OCc5ccc([N+](=O)[O-])cc5)c(c1)Oc1ccc(cc1)C[C@@H]3N(C)CC2)N(C)CC4,360 nM,
COc1cc2c3cc1Oc1c(OC)c(OC)cc4c1[C@@H](Cc1ccc(OC(=O)c5ccc([N+](=O)[O-])cc5)c(c1)Oc1ccc(cc1)C[C@@H]3N(C)CC2)N(C)CC4 [E6 BERBAMINE],2130 nM,
COc1cc2c3cc1Oc1c(OC)c(OC)cc4c1[C@@H](Cc1ccc(OC(=O)c5cccc(C(F)(F)F)c5)c(c1)Oc1ccc(cc1)C[C@@H]3N(C)CC2)N(C)CC4,890 nM,
COc1cc2c3cc1Oc1c(OC)c(OC)cc4c1[C@@H](Cc1ccc(OC(=O)c5ccccc5C)c(c1)Oc1ccc(cc1)C[C@@H]3N(C)CC2)N(C)CC4,690 nM,inhibition (K562 [2]): Active; Activity (K562 [4]): 32.37%; Activity (K562 [5]): 29.28%; Activity (K562 [6]): 7.3%; Activity (K562 [7]): 20.04%; Activity (K562 [8]): 22.89%; Activity (K562 [9]): 6.01%; Activity (K562 [10]): 31.71%; Activity (K562 [11]): 51.91%; inhibition (K562 [3]): Active
